DAGLB inhibitor – diacylglycerol lipase beta (human) inhibition; actives 0.059% (n = 340,000); HEK293T DAGLB membrane lysate, EnzChek fluorogenic substrate; inhibition, % at 5.17 µM; AID 504411; in the data active means inhibition above about 34%
SIAE primary – inhibitors of human sialic acid acetylesterase SIAE; AID 1053197; SIAE FP-Rh probe binding, fluorescence polarization; Q9HAT2; actives 0.69% (n = 370,000); inhibition, % at 9.66 µM;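 active means inhibition above a cutoff: mean of compounds within the control limits plus 3 SD of those, cut at about 17% in these data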
HTRA1 inh – inhibitors of human serine peptidase HTRA1. recombinant HTRA1, FP-rhodamine activity-based probe, fluorescence polarization. actives 0.5% (n = 340,000). inhibition, % at 5.96 µM. Q92743; in the data active means inhibition above about 36%
Target sequence (Q92743 whole entry, looked up): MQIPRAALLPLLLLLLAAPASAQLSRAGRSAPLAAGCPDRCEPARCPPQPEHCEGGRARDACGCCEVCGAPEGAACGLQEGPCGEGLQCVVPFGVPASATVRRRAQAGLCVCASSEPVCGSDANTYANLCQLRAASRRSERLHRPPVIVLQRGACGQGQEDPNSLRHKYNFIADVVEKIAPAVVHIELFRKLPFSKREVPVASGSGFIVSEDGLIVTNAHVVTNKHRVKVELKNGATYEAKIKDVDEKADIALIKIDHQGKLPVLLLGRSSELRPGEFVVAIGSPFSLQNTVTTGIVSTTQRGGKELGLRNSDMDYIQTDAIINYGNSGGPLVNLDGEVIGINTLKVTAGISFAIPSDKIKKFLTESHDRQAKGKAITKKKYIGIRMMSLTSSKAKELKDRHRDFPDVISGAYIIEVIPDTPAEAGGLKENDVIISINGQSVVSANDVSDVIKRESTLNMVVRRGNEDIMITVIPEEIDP
mABHD4 FP – inhibitors of mouse ABHD4. Q8VD66. purified mABHD4, FP-Rh probe fluorescence polarization. inhibition, % at 8.92 µM. actives 0.54% (n = 370,000);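 active means inhibition exceeding the mean over every tested compound plus 3 SD, cut at about 30% in these data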
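Assay system: Wild-type mouse ABHD4 protein | Medium: HEPES pH 7.0 buffer, 150 mM NaCl, 0.01% Pluronic F-127 | Incubation: Enzyme–compound pre-incubation 45 min, then probe 60 min, both 25 °C | Technique: Fluorescence polarization with parallel and perpendicular emission, 525/598 nm | Evaluation: % inhibition of FP-Rh probe binding versus controls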
TCR CD3 inh – inhibitors of human TCR-CD3 interaction. TAMRA-labeled TCR probe fluorescence, biochemical. inhibition, % at 9.4 µM. actives 0.37% (n = 360,000). AID 651800; in the data active means inhibition above about 19%;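 further: recombinant mutant TCR 2C K166C tagged with TAMRA read by polarization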
ABHD4 confirm – ABHD4 (mouse) inhibition, FP confirmation | actives 55% (n = 1,800) | inhibition, % at 8.92 µM | shares compounds with mABHD4 FP | purified mABHD4, FP-Rh probe fluorescence polarization;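 active means mean inhibition across replicates above the hit cutoff set in the primary screen, cut at about 30% in these data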
Hits are given with their value; – = inactive; · = no result shown; + = active, no number. Only some compounds are listed: those with a hit (about 1.6% of all), similar ones and a draw of the others.

SMILES	DAGLB inhibitor	SIAE primary	HTRA1 inh	mABHD4 FP	TCR CD3 inh	ABHD4 confirm
COc1ccc(N2CCC(CNC(=S)Nc3ccc(C)cc3C)C2)cc1 (stereo not drawn)	–	–	–	–	–	·
CCN(/C=N/c1sc2c(c1C#N)CCCCC2)CC	–	–	–	32.3	–	35.0
Cc1ccc(S(=O)(=O)N2CC3(COC(C)(C)OC3)C[C@H]2CON2C(C)(C)CCCC2(C)C)cc1	·	–	·	–	·	·
CC1=NN(Cc2ccccc2)C(=O)C1C(c1ccccc1)C(C#N)C#N (stereo not drawn)	–	–	–	53.1	–	–
Cc1ccc(S(=O)(=O)N(CC(=O)NC2CCC(C)CC2)c2cc(C)cc(C)c2)cc1 (stereo not drawn)	·	–	·	–	·	·
O=[N+]([O-])c1ccc(NN=Cc2ccc(O)cc2O)nc1	–	–	–	29.9	–	30.0
O=C(NCc1ccccc1)[C@@H]1CCCN1C(=O)[C@H]1CCCN1C(=O)c1ccc(F)c(C(F)(F)F)c1	·	–	·	–	–	·
COC(=O)[C@]12C[C@H](CC(=O)N3CCSCC3)C(=O)N(CCC3=CCCCC3)C1=C[C@H](C(C)(C)C)O[C@@H]2C	·	–	·	–	–	·
Nc1cc(N)cc(C(=O)c2ccccc2)c1	·	–	·	44	–	–
COc1ccc(OC)c(NC(=O)Nc2ccc(O)c3ccccc23)c1	–	–	–	33.0	–	40.8
COc1ccc(/C=N/Nc2cc(C)nc3ccc(Br)cc23)cc1	–	–	–	–	–	·
O=C(NCCc1ccc(Cl)cc1)c1ccc2c(=O)[nH]c3c(C(=O)NCC4CCCO4)sc(=S)n3c2c1 (stereo not drawn)	·	–	·	35.7	–	33.0
COc1ccc(S(=O)(=O)N2CCC(NC(=O)c3ccccc3)CC2)cc1	–	–	–	39.3	–	–
CC(C)c1ccc(NC(=O)Nc2nc(C(N)C3CCCCC3)cs2)cc1 (stereo not drawn)	·	–	·	31.2	–	32.1
CC1S/C(=N/N=C/c2cccc([N+](=O)[O-])c2)NC1=O (stereo not drawn)	–	–	–	–	–	·
O=C(O)c1cc(N/N=C/C=C/c2ccccc2[N+](=O)[O-])ccc1Cl	–	–	–	30.1	–	35.8
Cc1cc2nc(CCN(C(=S)NCC(C)C)C3CCCC3)[nH]c2cc1C	–	–	–	42	–	48
Oc1ccc(/C=N/Nc2nccnc2Cl)c(O)c1	–	–	–	42.5	–	45.2
O=C(O)c1cc(N/N=C/c2c[nH]c3ccccc23)ccc1Cl	–	–	–	32.0	–	–
OCc1ccc(O)c2ncccc12	–	–	–	–	–	·
COc1ccc2c(/C=N/Nc3ccc(C(=O)O)cc3)c[nH]c2c1	–	–	–	50.0	–	35.6
O=C(Nc1ccc(-n2cnnn2)cc1)c1cn2ccccc2n1	–	·	–	·	·	·
CC(=O)C1C(=O)c2c(cccc2[N+](=O)[O-])C1=Nc1cccc(Cl)c1 (stereo not drawn)	–	–	–	35.9	–	60.7
COc1ccc(C2Nc3ccccc3C(=O)N2Cc2cccnc2)cc1COc1c(C)cccc1C (stereo not drawn)	·	–	·	–	·	·
CCCCCN=C(N)N/N=C/c1c[nH]c2ccc(OC)cc12	–	–	–	40.7	–	53.8
SMILES	DAGLB inhibitor	SIAE primary	HTRA1 inh	mABHD4 FP	TCR CD3 inh	ABHD4 confirm
Nc1ccc(O)cc1C(=O)OCC(=O)C12CC3CC(CC(C3)C1)C2	–	–	–	52.4	–	35.3
O=C(COc1ccccc1Cl)NC(=S)Nc1ccccc1N1CCCC1	–	–	–	41.3	–	–
COc1ccc(OC)c(NC(=O)C(=O)/C=C(\O)c2cc(OC)ccc2OC)c1	–	–	–	34.7	–	–
F[B-](F)(F)c1cc2ccccc2s1	–	–	–	86.7	–	72.0
CC(=O)c1ccc(N2CCN(C(=O)c3ccc4c(=O)[nH]c5c(C(=O)NC6CCCC6)sc(=S)n5c4c3)CC2)cc1	·	–	·	34.4	–	–
Nc1nc(N)c(N=O)c(Nc2ccc(Cl)c(Cl)c2)n1	·	–	·	30.8	–	33.0
COc1ccc(/C=N/N2C(=O)c3ccccc3C2=O)cc1	–	–	–	–	–	·
CCCOc1ccc(/C=N/Nc2ccccc2[N+](=O)[O-])c(O)c1	–	–	–	–	–	·
CN(CCO)c1cccc2c1S(=O)(=O)N(Cc1cn(Cc3cccc(F)c3)nn1)Cc1ccccc1O2	·	–	·	–	·	·
COCCNC(=O)c1cccc(OC2CCN(Cc3ccc(F)c(OC)c3)CC2)c1	–	–	–	–	–	·
CCOC(=O)C1=C(N)Oc2ccc3ccccc3c2C1c1cccnc1 (stereo not drawn)	–	–	–	–	–	·
COCc1[nH]nc2c1C(c1ccccc1)NC2=O (stereo not drawn)	·	–	·	–	–	·
O=C(O)/C=C/c1cccc(NC(=O)Nc2ccc([N+](=O)[O-])cc2)c1	–	–	–	30.2	–	–
COc1cc(N)c2ncccc2c1Br	–	–	–	62.0	–	–
Nc1ccc(O)cc1C(=O)OCC(=O)c1ccc(C2CCCCC2)cc1	–	–	–	53.5	–	38.5
O=C(NN=Cc1ccc(O)cc1O)c1ccccc1NS(=O)(=O)c1cccs1	–	–	–	32.6	–	35.9
COc1ccc(C(C)=NNc2ccc([N+](=O)[O-])cc2S(=O)(=O)Nc2ccccc2C(=O)O)c(OC)c1	–	–	–	–	–	·
c1ccc(CSc2nc3ccccc3[nH]2)cc1	–	–	–	–	–	·
Cn1c(=O)c2c(nc(SCc3nn[nH]n3)n2Cc2ccccc2F)n(C)c1=O	–	–	–	+	–	–
Cc1csc(N=Cc2ccc([N+](=O)[O-])o2)n1	–	–	–	29.7	–	–
C[C@@H]1COc2cccc(N3CCCC3)c2S(=O)(=O)N1	·	–	·	–	–	·
CCOC(=O)C1=CCC(c2cc3ccccc3[nH]2)NC1 (stereo not drawn)	·	–	·	–	–	·
CCOc1ccc(C(=O)CSc2nnc(SCc3ccc(Cl)cc3)s2)cc1	·	–	·	–	·	·
C[C@H](CO)N1C[C@H](C)[C@@H](CN(C)S(=O)(=O)c2cccs2)Oc2ccc(NC(=O)Nc3ccccc3)cc2C1=O	–	–	–	–	–	·
COC(=O)c1ccc(Sc2ccc(C)cc2)c(N)c1	–	–	–	–	–	·
CCOC(=O)/C(=N\Nc1ccccc1)P(=O)(c1ccccc1)c1ccccc1	–	–	–	30	–	–
c1nc(NCC2CCCCO2)c2cc(-c3ccc4c(c3)OCO4)ccc2n1 (stereo not drawn)	·	–	·	–	·	·
CC(=O)C1(C(=O)NCc2ccccc2)CC(c2ccccc2C(F)(F)F)=NO1 (stereo not drawn)	·	–	·	–	·	·

Compound activity: PubChem BioAssay, The Scripps Research Institute Molecular Screening Center
